In the library only some 4.1% were active in any assay of this set; here they are far more common.
KCC2 mod: modulates chloride dependent transport by human KCC2; Q9H2X9; B-score of Tl+ flux slope (higher = more flux/activation; lower = inhibition) at 10 µM; KCC2 cells, thallium flux FluoZin-2 fluorescence; 190,000 tested, 2.2% active;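 active means thallium flux slope and its plate-corrected score both differing from the plate sample mean at a set confidence after two filtering rounds, in either direction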;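 further: slope of fluorescence scaled to starting intensity during 10 to 20 s after thallium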
KCNK3 inh: human KCNK3 channel inhibition, primary screen; B-score at 10 µM; CHO-KCNK3 thallium flux, FluxOR fluorescence; hits give low values; 340,000 tested, 0.84% active;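 active means B-score under library mean minus 4 SD, starting fluorescence ratio at most library mean plus 5 SD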;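 further: more negative B-score means stronger inhibition of thallium flux through KCNK3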
Target sequence (O14649 whole entry, looked up): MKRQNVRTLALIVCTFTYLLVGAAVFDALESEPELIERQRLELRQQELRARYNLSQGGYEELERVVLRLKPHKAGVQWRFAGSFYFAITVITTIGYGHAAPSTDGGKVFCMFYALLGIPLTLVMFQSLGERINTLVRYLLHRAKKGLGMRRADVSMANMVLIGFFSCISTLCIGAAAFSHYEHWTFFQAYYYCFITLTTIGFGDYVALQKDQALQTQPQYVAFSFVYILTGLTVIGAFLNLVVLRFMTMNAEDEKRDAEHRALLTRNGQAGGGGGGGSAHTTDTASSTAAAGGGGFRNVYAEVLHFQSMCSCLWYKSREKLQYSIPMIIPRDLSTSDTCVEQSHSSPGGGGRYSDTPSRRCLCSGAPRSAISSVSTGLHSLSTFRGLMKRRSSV
KCNK9 block: human KCNK9 channel inhibition; HEK293 KCNK9, FluxOR thallium flux fluorescence; hits give low values; B-score at 10 µM; 310,000 tested, 1.2% active; AID 488922;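 active means ratio B-score over 3 SD below the library mean, with starting fluorescence within 5 SD of its mean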;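 further: negative B-score means less thallium flux so channel inhibition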
KCNQ1 act: potentiators or activators of human KCNQ1 potassium channel | P51787 | CHO-K1 KCNQ1, thallium flux FluxOR fluorescence; hits give high values | B-score at 10 µM | 310,000 tested, 0.35% active;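 active means fluorescence ratio B-score, a plate-corrected score, at least three library SD, with initial intensity B-score within 5 SD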
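Assay system: CHO-K1 cells stably expressing KCNQ1. Medium: assay buffer for compound exposure, DMSO matched across wells. Timing: 37 °C overnight plating, 90-min dark dye load, 20-min compound pretreatment. Signal: kinetic FluxOR fluorescence, 10 s baseline plus 110 s post-stimulus.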
KCNQ1 inh: human KCNQ1 channel inhibition. CHO-K1 KCNQ1, FluxOR thallium flux fluorescence; hits give high values. B-score at 10 µM. 310,000 tested, 1.3% active. AID 2642;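 active means compounds whose thallium flux B-score, printed positive for inhibition, exceeds three library SD while starting fluorescence stays within three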;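 further: channel opened by potassium depolarization with thallium stimulus after 20 min compound exposure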
hERG protect: shields human hERG channel from block by proarrhythmic agents; 310,000 tested, 0.51% active; CHO-hERG, FluxOR thallium flux, dofetilide IC70 present; activation (rescue from dofetilide block), less the hit threshold, % at 10 µM;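 active means activation above the mean of controls blocked by dofetilide plus 5 SD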;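 further: thallium influx through hERG after potassium depolarization seen as dye fluorescence rise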
Numbers stand for hits; n = inactive; x = no result given.

SMILES	KCC2 mod	KCNK3 inh	KCNK9 block	KCNQ1 act	KCNQ1 inh	hERG protect
Cc1ccc(C(=O)c2cc([N+](=O)[O-])ccc2N2CCOCC2)c(C)c1	n	n	n	n	n	n
CC(NC(=S)Nc1ccc([N+](=O)[O-])cc1)c1ccncc1 (centres undefined)	n	n	n	n	7	n
COc1ccc(CN(CCC#N)C(=S)NC(=O)c2ccccc2)cc1	17	n	n	n	n	n
CCNC(=S)N/N=C(\C)c1ccc(Cl)s1	19	n	n	n	n	n
O=C(Cn1nnc2ccccc21)N/N=C\C=C\c1ccccc1	n	n	n	n	n	6.7
Cc1ccccc1NC(=O)CSc1ccc(-c2ccccn2)nn1	x	n	n	n	n	n
N#Cc1nc(Cc2cccc3ccccc23)oc1N1CCCCC1	-6.1	n	n	n	6	n
O=C(c1ccco1)N1CCN(S(=O)(=O)c2ccc(S(=O)(=O)NC3CCCCC3)cc2)CC1	n	n	n	n	n	n
CC(C)N(CCCNC(=O)c1ccc(N2CCCC2=O)cc1)Cc1ccccc1	n	n	n	n	n	n
CC(C)(C)NNC(=S)Nc1cccc(C(F)(F)F)c1	n	n	n	n	n	n
COc1ccccc1C(=O)NNC(=S)NC(=O)c1ccco1	16	n	n	n	n	n
O=[N+]([O-])c1cc(CN2CCC(O)CC2)ccc1Cl	n	n	n	n	n	n
CCOC(=O)c1[nH]c(=O)[nH]c1COC(=O)c1cc2ccccc2o1	n	n	n	n	n	6.2
COc1ccc(S(=O)(=O)N(CCc2ccccc2)CC(=O)O)cc1C	n	n	n	n	n	n
CC(C)(C)OC(=O)NCCCCCNC(=O)c1[nH]cnc1C(=O)N[C@@H](Cc1ccccc1)C(=O)OCc1ccccc1	n	n	n	n	9	n
COc1ccc2oc(C(=O)NCC(c3ccco3)N(C)C)c(C)c2c1 (centres undefined)	x	n	n	n	n	n
COc1ccc(OC)c(NC(=O)C2CCN(C(=O)c3cccs3)CC2)c1	n	n	n	n	n	n
O=[N+]([O-])c1ccc(NCCNCCOc2nonc2-c2ccccc2)c([N+](=O)[O-])c1	n	n	n	n	n	n
O=C(NCc1ccc2c(c1)OCO2)NC12CC3CC(CC(C3)C1)C2	n	n	n	n	n	4.9
O=C(COc1ccc2ccccc2c1CN1CCOCC1)N1CCc2ccccc21	-7.9	n	n	n	n	n
CCCCCCCC(=O)OC(CN1CCCCC1)CN1CCCC1=O (centres undefined)	x	n	n	n	n	n
COC(CNC(=O)c1ccc(-n2c(=S)[nH]c3ccccc3c2=O)cc1)OC	n	n	n	n	n	n
COC(=O)C1=NN(C(=O)c2ccc(C)cc2)C(O)(c2ccc(Cl)cc2)C1 (centres undefined)	x	x	n	37	n	50.2
CC(C)c1ccc(NC(=S)NN2CCOCC2)cc1	n	n	n	n	n	n
CC(C)(C)c1cc(CP(=O)(c2ccccc2)c2ccccc2)cc(C(C)(C)C)c1O	x	n	n	n	6	n
SMILES	KCC2 mod	KCNK3 inh	KCNK9 block	KCNQ1 act	KCNQ1 inh	hERG protect
C/C=C/C(=O)OCC(=O)Nc1ccc(SC(F)F)cc1	n	n	n	n	n	n
CCc1nnc(NC(=O)CSc2nc(-c3ccccc3)cc(-c3ccc(OC)cc3)c2C#N)s1	n	n	n	n	n	6.4
O=C(Cn1cnc([N+](=O)[O-])c1)Nc1cc(Oc2ccc(Cl)cc2Cl)cc([N+](=O)[O-])c1	n	n	n	n	8	n
Cc1cc2ncn(CS(C)(=O)=O)c2cc1C	n	n	n	n	n	n
Fc1cccc(CO/N=C/c2c(-c3ccccc3)nc3ccc(Cl)cn23)c1	n	n	-6.6	n	n	6.7
Cn1c2ccccc2n2c(=O)cc(-c3ccccc3)c(C#N)c12	n	n	n	n	n	n
O=c1c2ccccc2[nH]c(=S)n1CCN1CCN(Cc2ccccc2)CC1	15	n	n	n	n	n
Cc1ccc(CN2CCN(/N=C/c3cc([N+](=O)[O-])ccc3Cl)CC2)cc1	n	n	n	n	n	n
Cc1c(NC(=O)c2noc3c2CCc2ccccc2-3)c(=O)n(-c2ccccc2)n1C	-3.3	n	n	n	n	n
CN(C)CCCNS(=O)(=O)c1ccc(NC2CCCCCC2)c([N+](=O)[O-])c1	x	n	n	n	8	n
COc1ccc(Cl)cc1C(=O)NNC(=O)c1[nH]c(C)c(C(C)=O)c1C	x	n	x	x	x	x
CN(C)CCNc1nc2sc3c(c2c(=O)n1CCc1ccccc1)CCCCC3	n	n	n	n	n	n
COc1nc(-c2ccccc2)cc(C(F)(F)F)n1	n	n	n	n	n	4.7
Cc1ccc(CNC(=O)c2cn(C3CCCC3)c(=O)c3c2c2ccccc2n3C)o1	x	x	-6.7	n	n	n
O=C(Nc1ccc(NC(=O)C2CC2)nc1)c1cccnc1	n	n	n	n	n	4.9
O=C(Nc1cccc(NC(=O)c2ccccc2[N+](=O)[O-])n1)c1ccccc1[N+](=O)[O-]	x	-9.5	n	n	n	n
Cc1ccc(NC(=O)c2ccccc2NS(=O)(=O)c2ccc(F)cc2)cc1S(=O)(=O)N1CCCCC1	n	n	n	n	n	n
COCCn1c(=NC(=O)CSC(C)=O)sc2cc(F)ccc21	x	n	n	n	n	n
O=C(Cn1c(C(F)(F)F)nc2ccccc21)N1CCCC1	x	n	n	n	n	n
Cc1cc(C(C)(C)C)ccc1OCCCCN1CCCC1	n	n	n	n	n	n
CC(=O)N1N=C(c2ccncc2)OC12CCCCCC2	x	n	n	n	n	n
CCNS(=O)(=O)c1ccc2nc(NC(=O)/C=C/c3cc(OC)c(OC)c(OC)c3)sc2c1	n	n	n	n	n	n
Cc1ccsc1/C=N/NC(=O)c1sccc1C	5.7	n	n	n	n	n
O=C(NC(=S)NCc1ccc(Cl)cc1)c1ccco1	x	n	x	x	x	x
C=CC(C)(C)c1c(O)c(CC=C(C)C)c(O)c2c(=O)c3ccc(O)c(O)c3oc12	x	n	n	n	6	n
CCCn1c(N)c(C(=O)CSc2n[nH]c(-c3ccccc3F)n2)c(=O)n(C)c1=O	x	n	x	x	x	x
Cc1c(C#N)c(O)[nH]c(=O)c1N=Nc1ccc(S(N)(=O)=O)cc1	x	n	n	n	n	n
Fc1cc(F)cc(NC(=S)N2CCC(c3ccccc3)C2)c1 (centres undefined)	n	n	n	n	n	n
N#Cc1nc(Cc2ccccc2)oc1N1CCN(c2ccccc2)CC1	x	n	-7	n	n	n

Bioassay records deposited in PubChem by several laboratories.
